Reference: ChEMBL document CHEMBL1649102, “Stereochemical survey of digitoxin monosaccharides: new anticancer analogues with enhanced apoptotic activity and growth inhibitory effect on human non-small cell lung cancer cell” (ACS Med Chem Lett, 2011)

Assay: Growth inhibition of human NCI60 cells
Type: functional
Procedure, shortened: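 NCI-60 cell lines grown in RPMI 1640 with 5% FBS and 2 mM L-glutamine, plated at 5,000–40,000 cells/well and preincubated 24 h. Time-zero plates were TCA-fixed. Drug was given at five concentrations (10-fold or ½-log dilutions from DMSO stock) for 48 h at 37°C. Cells were TCA-fixed, stained with SRB, and read at 515 nm. GI50 is where [(Ti−Tz)/(C−Tz)]×100 = 50.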

With `C[C@H]1O[C@H](O[C@H]2CC[C@@]3(C)[C@H](CC[C@@H]4[C@@H]3CC[C@]3(C)[C@@H](C5=CC(=O)OC5)CC[C@]43O)C2)C=C[C@@H]1O` as the molecule, how does the GI50 read?
The GI50 was 1 nM.
